Entries after “also recorded” stand apart in the source; their conditions may differ.
Assays:
mouse DRG neurons [1] = test: NfL release in response to rotenone; assay type: cell-based; conditions: 25 μM rotenone
In short: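 Culture supernatants from mouse DRG neurons exposed to 25 µM rotenone, either continuously sampled over time or as 1- or 3-h pulses with collection at 48 h. Neurofilament light measured by NF-Light ELISA per the kit instructions.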

mouse DRG neurons [2] = test: Axonal cADPR after 3-h rotenone pulse; assay type: cell-based; conditions: 3 h 25 μM rotenone, rinse, then 4 h compound
In short: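 Mouse DRG cultures given a 3-h pulse of 25 µM rotenone, rinsed, then test compound added. Axonal metabolites extracted on ice: cell bodies removed, 50% MeOH, chloroform partition, lyophilization. cADPR measured by SPE-LC-MS/MS with 2-chloroadenosine internal standard against synthetic standard curves; reported as ng/100,000 cells.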

mouse DRG neurons [3] = test: Video time-lapse analysis of individual axonal blebs after rotenone pulse; assay type: cell-based
In short: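 Mouse DRG cultures given a 3-h pulse of 25 µM rotenone, rinsed, ± 30 µM test compound, then imaged brightfield every 15 min at 20X for 48 h. A blinded observer identified blebs at 3 h, tracked them back to confirm origin from healthy axons, then forward until fragmentation, resolution or end. Data analysed by Kaplan-Meier, with percentages taken at 48 h.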

[4] = system: axotomized mouse DRG neurons; test: Axon degeneration; assay type: cell-based; conditions: for axonal protection after axotomy: WT mouse DRG, 16 h post-axotomy
In short: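 Mouse DRG from E13.5 C57BL/6J embryos, trypsin/EDTA-dissociated (37°C, 30 min), spotted at 5,000 cells/well on poly-D-lysine/laminin; assay at 6–7 DIV. Test compound diluted from 10 mM DMSO stock (final DMSO 0.3%), pretreated 2 h unless added after injury (e.g. 30 µM at set times). Axons cut manually with micro-surgical blade and scored for fragmentation 16 h post-axotomy.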

CD38 = target: T1, CD38 (Homo sapiens, UniProt P28907); test: Biochemical selectivity panel
T1 sequence (P28907 1-300): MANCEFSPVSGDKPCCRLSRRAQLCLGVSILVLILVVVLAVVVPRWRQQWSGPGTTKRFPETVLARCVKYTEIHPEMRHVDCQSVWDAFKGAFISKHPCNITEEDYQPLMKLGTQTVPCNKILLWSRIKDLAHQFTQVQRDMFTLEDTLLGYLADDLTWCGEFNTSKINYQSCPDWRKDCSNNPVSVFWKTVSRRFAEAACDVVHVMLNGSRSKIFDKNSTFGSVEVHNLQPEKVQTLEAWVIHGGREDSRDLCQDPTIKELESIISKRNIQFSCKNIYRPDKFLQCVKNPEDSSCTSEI

mouse DRG neurons [5] = test: Rotenone-induced axonal degeneration; assay type: cell-based
In short: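 Mouse DRG cultures at 6–7 DIV received 25 µM rotenone, either continuously or as 1- or 3-h pulses removed by gentle 3× rinsing. Test compound at 30 µM was given either as 2-h pretreatment or immediately after rotenone removal. Axonal fragmentation scored 48 h after rotenone onset; n = 4.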

[6] = system: human iPSC-derived motor neurons; test: Axon fragmentation after axotomy in human motor neurons; assay type: cell-based
In short: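 Human iPSC-derived motor neurons spotted at 10,000 cells/well on poly-D-lysine/laminin in Complete Maintenance Medium + 5 µM DAPT; assay at 14 DIV. Test compound diluted from 10 mM DMSO stock (final DMSO 0.3%), pretreated 2 h before injury. Axons cut manually with micro-surgical blade and examined for fragmentation 16 h post-axotomy.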

[7] = system: axotomized mouse dorsal root ganglia (DRG) axons; test: Axonal metabolites; assay type: cell-based; conditions: axonal lysates after axotomy, dose dependent
In short: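 Mouse E13.5 DRG neurons spotted at 100,000 cells/well; test compound present at graded concentrations; all axons severed around the soma cluster at DIV6. After 4 h, cell bodies removed on ice; axons extracted in 50% MeOH with chloroform partition, then lyophilized. cADPR and NAD+ quantified by online SPE-LC-MS/MS with 2-chloroadenosine internal standard against synthetic standard curves. Reported as ng/100,000 cells; n = 3/condition.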

mouse DRG axons = test: Mitochondrial membrane potential by TMRM fluorescence; assay type: cell-based
In short: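 Mitochondrial membrane potential in mouse DRG axons read live as TMRM fluorescence; cells were then rinsed, fixed in 1% paraformaldehyde and immunostained for βIII-tubulin. Axotomy arm: 10 µM test compound. Rotenone arm: 3-h pulse of 25 µM rotenone, rinsed 3×, 30 µM test compound immediately afterward, imaged 48 h after rotenone onset; n = 4.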

[8] = target: T2, constitutively active SAM-TIR protein of human SARM1 (Homo sapiens, UniProt Q6SZW1); test: SAM-TIR NADase assay; assay type: biochemical
T2 sequence (Q6SZW1 409-700): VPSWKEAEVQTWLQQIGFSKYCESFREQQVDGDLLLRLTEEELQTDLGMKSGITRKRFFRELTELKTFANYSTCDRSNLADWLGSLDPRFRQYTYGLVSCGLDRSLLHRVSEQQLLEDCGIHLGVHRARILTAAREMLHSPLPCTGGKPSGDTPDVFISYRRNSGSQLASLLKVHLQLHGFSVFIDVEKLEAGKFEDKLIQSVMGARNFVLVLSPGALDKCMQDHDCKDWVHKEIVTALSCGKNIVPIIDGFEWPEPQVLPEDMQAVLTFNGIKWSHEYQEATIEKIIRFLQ

mouse DRG somas = test: Neuronal cell death after rotenone pulse; assay type: cell-based; conditions: WT DRG, 25 µM rotenone, 48 h
In short: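 Live mouse DRG cultures exposed to 25 µM rotenone for 48 h, then stained 20 min with 0.25 µM Cytotox Green (dead cells) and 1 µM Cytolight red. Imaged by IncuCyte at 20X, 9 fields/well; bright-field gave total cell counts and green fluorescence gave dead somas.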

[9] = 30 μM added after 3-h pulse of 25 μM rotenone

Q: With `Ic1cccc2cnccc12` [DSRM-3716, 5-iodoisoquinoline] as the molecule, how does the “NfL release into culture supernatant in response to rotenone” value (mouse DRG neurons [1]) read?
A: Its value is “can be prevented”.

Q: And the “axonal levels of cADPR after rotenone pulse” value (mouse DRG neurons [2])?
A: Its value is “reduced axonal levels of cADPR”.

Q: And the “axonal blebs induced by rotenone that fragmented (transected)” value (mouse DRG neurons [3]; [9])?
A: Its value is 10%.

Q: What about the “axonal blebs induced by rotenone that remained” value (mouse DRG neurons [3]; [9]) of the same molecule?
A: Its value is 30%.

Q: And the “additional axonal protection in SARM1−/− neurons” value ([4]; SARM1−/− DRG, 30 µM, axotomy)?
A: The value was “did not provide benefit beyond the robust protection observed with SARM1 genetic loss of function”.

Q: What about the “axonal protection after axotomy” value [4] of the same molecule?
A: The value was “protected axons”.

Q: And the “axonal protection, inhibitor added after injury” value ([4]; added 5 h post-axotomy)?
A: The value was “robustly protected”.

Q: What about the “inhibitory activity against CD38” value (CD38) of the same molecule?
A: The value was “no inhibitory activity”.

Q: And the “protection from rotenone-induced axonal degeneration (pretreatment)” value (mouse DRG neurons [5]; 25 μM rotenone, 48 h, 30 μM compound)?
A: The value was “prevented axonal degeneration to the same extent as protection observed in SARM1^−/− neurons; also recorded: robust protection”.

Q: And the “protection from fragmentation, compound added after rotenone pulse” value (mouse DRG neurons [5]; 3-h pulse 25 μM rotenone, 30 μM compound immediately after removal, 48 h)?
A: The value was “protected axons from fragmentation”.

Q: What about the “protection from fragmentation after axotomy” value [6] of the same molecule?
A: Its value is “dose-dependent protection”.

Q: What about the “preservation of NAD+ after axotomy” value [7] of the same molecule?
A: The value was “substantial preservation of NAD^+”.

Q: What about the “TMRM fluorescence (mitochondrial viability) after axotomy” value (mouse DRG axons; 10 μM, axotomy) of the same molecule?
A: Its value is “preserved TMRM fluorescence; also recorded: maintained viable functional mitochondria”.

Q: And the “mitochondrial function by TMRM after rotenone pulse” value (mouse DRG axons; 3-h pulse 25 μM rotenone, 30 μM compound after removal, 48 h)?
A: Its value is “preserved mitochondrial function”.

Q: For `Oc1cccc2cnccc12` [compound 3, 5-hydroxyisoquinoline], which IC50 [8] is on record?
A: Its IC50 is 2600 nM.

Q: For `O=C(c1cc(Cc2n[nH]c(=O)c3ccccc23)ccc1F)N1CCN(C(=O)C2CC2)CC1` [olaparib, reference compound], which “axonal protection after axotomy” value [4] is on record?
A: The value was “no protection of injured axons”.

Q: Which “neuronal cell death (dead somas) caused by rotenone” value (mouse DRG somas) does the source give for `C=C(C)[C@H]1Cc2c(ccc3c2O[C@@H]2COc4cc(OC)c(OC)cc4[C@@H]2C3=O)O1` [rotenone, reference compound] here?
A: Its value is “approximately 60%”.

Q: What about the “blebs transected after rotenone removal” value (mouse DRG neurons [3]; 3-h pulse 25 μM rotenone, by 18 h) of the same molecule?
A: The value was 95%.

Q: What about the “blebs fragmented after rotenone removal” value (mouse DRG neurons [3]; 3-h pulse 25 μM rotenone, by 48 h) of the same molecule?
A: The value was 100%.

Q: And the “axonal degeneration after rotenone pulse” value (mouse DRG neurons [5]; 25 μM rotenone removed after 1 h, examined at 48 h)?
A: Its value is ~ 70%.

— PMC8179325 (Cell reports, 2021)
